Active and inactive are the calls of the source. The calls are words filed in the database; no cut-off is given here.
Columns and labels:
Mus musculus [1] = assay: Antiinflammatory activity against trinitrobenzenesulfonic acid-induced colitis in human PXR expressing transgenic C57/BL6 mouse assessed as induction of CYP3A11 mRNA expression in colon at 10 mg/kg, po qd after 5 days by quantitative RT-PCR; format: functional, organism-based; parameters: dose 10 mg/kg; conditions: C57Bl/6
How it was run: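 Cyp3A11 mRNA in colon of TNBS-colitic hPXR mice was measured by SYBR Green qPCR (50 ng template, 0.2 μM primers). Cycling was 95 °C for 2 min, then 40 cycles of 95/55/72 °C, with each reaction run in triplicate. Expression was calculated by ΔΔCT against GAPDH relative to untreated control. Mean ± SE, 5 mice/group.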

Mus musculus [2] = assay: Antiinflammatory activity against trinitrobenzenesulfonic acid-induced colitis in human PXR expressing transgenic C57/BL6 mouse assessed as decrease in INF-gamma protein level in colon at 10 mg/kg, po qd after 5 days; format: functional, organism-based; parameters: dose 10 mg/kg; conditions: C57Bl/6
Mus musculus [3] = assay: Antiinflammatory activity against trinitrobenzenesulfonic acid-induced colitis in human PXR expressing transgenic C57/BL6 mouse assessed as decrease in edema of colon at 10 mg/kg, po qd administered 3 days before TNBS challenge measured after 7 days; format: functional, organism-based; parameters: dose 10 mg/kg; conditions: C57Bl/6
How it was run: (§1)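 hPXR male mice were fasted 16 h and given TNBS intrarectally (0.5 mg/mouse in 50% ethanol). Oral 10 mg/kg once daily (DMSO stock diluted in 1% methylcellulose) began 3 days before TNBS; vehicle controls received 1% methylcellulose. Four days after TNBS, colon macroscopic appearance was graded blind for induration, edema, thickness and mucosal hemorrhage. n = 6–7.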

Mus musculus [4] = assay: Antiinflammatory activity against trinitrobenzenesulfonic acid-induced colitis in human PXR expressing transgenic C57/BL6 mouse assessed as decrease in IL-12p70 protein level in colon at 10 mg/kg, po qd after 5 days; format: functional, organism-based; parameters: dose 10 mg/kg; conditions: C57Bl/6
Mus musculus [5] = assay: Antiinflammatory activity against trinitrobenzenesulfonic acid-induced colitis in human PXR expressing transgenic C57/BL6 mouse assessed as decrease in TNF-alpha protein level in colon at 10 mg/kg, po qd after 5 days by ELISA; format: functional, organism-based; parameters: dose 10 mg/kg; conditions: C57Bl/6
How it was run: (§2)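 TNFα and IL-10 were measured by ELISA in colon homogenates (T-PER lysis, 10,000g for 15 min at 4 °C) from TNBS-colitic hPXR mice. Mice were dosed orally at 10 mg/kg once daily in DMSO/1% methylcellulose, starting 3 days before intrarectal TNBS (0.5 mg/mouse). Values were normalized to protein; mean ± SE, 6–7 mice/group.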

Mus musculus [6] = assay: Antiinflammatory activity against trinitrobenzenesulfonic acid-induced colitis in human PXR expressing transgenic C57/BL6 mouse assessed as decrease in microscopic colon damage at 10 mg/kg, po qd administered 3 days before TNBS challenge measured after 7 days; format: functional, organism-based; parameters: dose 10 mg/kg; conditions: C57Bl/6
How it was run: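 Microscopic colon damage in the prophylactic TNBS model in hPXR mice: oral 10 mg/kg daily, in DMSO/1% methylcellulose, from 3 days before intrarectal TNBS (0.5 mg/mouse in 50% ethanol). Colons were collected at day 4 post-TNBS, formalin-fixed, paraffin-embedded and H&E-stained, then graded blind on a 0–4 scale (leukocyte infiltration, vascular density, wall thickening, goblet cell loss). n = 6–7.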

Mus musculus [7] = assay: (§3) Antiinflammatory activity against trinitrobenzenesulfonic acid-induced colitis in human PXR expressing transgenic C57/BL6 mouse assessed as decrease in appearance of epithelial erosions in colon at 10 mg/kg, po qd administered 3 days before TNBS challenge measured after 7 days by haematoxylin/eosin staining; format: functional, organism-based; parameters: dose 10 mg/kg; conditions: C57Bl/6
How it was run: (§4)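 TNBS colitis in male hPXR mice (human PXR on mouse PXR-null background). After a 16 h fast and light ketamine/xylazine i.p. anesthesia, mice received TNBS 0.5 mg/mouse in 50% ethanol intrarectally by catheter. Dosing was 10 mg/kg orally once daily, dissolved in DMSO and diluted in 1% methylcellulose, starting 3 days before TNBS. Colons were taken 4 days after TNBS and stained with H&E. n = 6–7.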

Mus musculus [8] = assay: Antiinflammatory activity against trinitrobenzenesulfonic acid-induced colitis in human PXR expressing transgenic C57/BL6 mouse assessed as decrease in occurrence of diarrhea at 10 mg/kg, po qd administered 3 days before TNBS challenge measured after 7 days; format: functional, organism-based; parameters: dose 10 mg/kg; conditions: C57Bl/6
How it was run: (§5)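 Clinical read-outs in hPXR mice with TNBS colitis (0.5 mg/mouse intrarectally in 50% ethanol after a 16 h fast). Oral dosing at 10 mg/kg once daily (DMSO diluted in 1% methylcellulose) started 3 days before TNBS. Diarrhea was scored and body weight recorded, weight expressed as delta percentage versus the day before TNBS; sacrifice was 4 days after TNBS. n = 6–7.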

Mus musculus [9] = assay: Antiinflammatory activity against trinitrobenzenesulfonic acid-induced colitis in human PXR expressing transgenic C57/BL6 mouse assessed as decrease in weight loss at 10 mg/kg, po qd administered 3 days before TNBS challenge measured after 7 days; format: functional, organism-based; parameters: dose 10 mg/kg; conditions: C57Bl/6; how it was run: as §5
Mus musculus [10] = assay: Antiinflammatory activity against trinitrobenzenesulfonic acid-induced colitis in human PXR expressing transgenic C57/BL6 mouse assessed as increase in IL-10 protein level in colon at 10 mg/kg, po qd after 5 days by ELISA; format: functional, organism-based; parameters: dose 10 mg/kg; conditions: C57Bl/6; how it was run: as §2
Mus musculus [11] = assay: Antiinflammatory activity against trinitrobenzenesulfonic acid-induced colitis in human PXR expressing transgenic C57/BL6 mouse assessed as decrease in evidence of mucosal hemorrhage damage at 10 mg/kg, po qd administered 3 days before TNBS challenge measured after 7 days; format: functional, organism-based; parameters: dose 10 mg/kg; conditions: C57Bl/6; how it was run: as §1
Mus musculus [12] = assay: Antiinflammatory activity against trinitrobenzenesulfonic acid-induced colitis in human PXR expressing transgenic C57/BL6 mouse assessed as decrease in colonic myeloperoxidase activity at 10 mg/kg, po qd after 5 days using trimethylbenzidine as substrate by spectrophotometry; format: functional, organism-based; parameters: dose 10 mg/kg; conditions: C57Bl/6
How it was run: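 Colon myeloperoxidase from TNBS-colitic hPXR mice given oral 10 mg/kg daily. Colon was lysed in T-PER and minced, then centrifuged at 10,000g for 15 min at 4 °C. After two freeze/thaw cycles, MPO in the homogenate was measured spectrophotometrically with TMB substrate and normalized to protein. Mean ± SE, 6–7 mice/group.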

Mus musculus [13] = assay: Antiinflammatory activity against trinitrobenzenesulfonic acid-induced colitis in human PXR expressing transgenic C57/BL6 mouse assessed as increase in TGF-beta1 protein level in colon at 10 mg/kg, po qd after 5 days; conditions: C57Bl/6
Mus musculus [14] = assay: Antiinflammatory activity against trinitrobenzenesulfonic acid-induced colitis in human PXR expressing transgenic C57/BL6 mouse assessed as decrease in presence of indurations in colon at 10 mg/kg, po qd administered 3 days before TNBS challenge measured after 7 days; format: functional, organism-based; parameters: dose 10 mg/kg; conditions: C57Bl/6; how it was run: as §1
Mus musculus [15] = assay: as §3, with “submucosal edema” for “epithelial erosions”; format: functional, organism-based; parameters: dose 10 mg/kg; conditions: C57Bl/6; how it was run: as §4
THP-1 = assay: Inhibition of NF-kappaB p65 DNA binding activity in LPS-stimulated human THP1 cells at 10 uM after 3 hrs by electrophoretic mobility shift assay; format: cell-based
How it was run: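 THP-1 cells were pretreated with compound (10 μM) or vehicle for 3 h, then LPS 1 μg/mL was added for 20 h. Nuclear extracts were incubated with biotinylated NF-κB probe for 20 min at room temperature, run on a 6% native gel and detected by chemiluminescence. Specificity was checked by cold-probe competition and p65 antibody supershift. Three independent experiments.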

Mus musculus [16] = assay: Antiinflammatory activity against trinitrobenzenesulfonic acid-induced colitis in human PXR expressing transgenic C57/BL6 mouse assessed as decrease in thickness of colon at 10 mg/kg, po qd administered 3 days before TNBS challenge measured after 7 days; format: functional, organism-based; parameters: dose 10 mg/kg; conditions: C57Bl/6; how it was run: as §1
Mus musculus [17] = assay: Antiinflammatory activity against trinitrobenzenesulfonic acid-induced colitis in human PXR expressing transgenic C57/BL6 mouse assessed as decrease in MIP-1alpha protein level in colon at 10 mg/kg, po qd after 5 days; format: functional, organism-based; parameters: dose 10 mg/kg; conditions: C57Bl/6
[18] = molecular target: T1, Nuclear receptor subfamily 1 group I member 2 (Homo sapiens, UniProt O75469); assay: Transactivation of human PXR expressed in HepG2 cells after 18 hrs by luciferase reporter gene assay; format: cell-based
T1 sequence (O75469 whole entry): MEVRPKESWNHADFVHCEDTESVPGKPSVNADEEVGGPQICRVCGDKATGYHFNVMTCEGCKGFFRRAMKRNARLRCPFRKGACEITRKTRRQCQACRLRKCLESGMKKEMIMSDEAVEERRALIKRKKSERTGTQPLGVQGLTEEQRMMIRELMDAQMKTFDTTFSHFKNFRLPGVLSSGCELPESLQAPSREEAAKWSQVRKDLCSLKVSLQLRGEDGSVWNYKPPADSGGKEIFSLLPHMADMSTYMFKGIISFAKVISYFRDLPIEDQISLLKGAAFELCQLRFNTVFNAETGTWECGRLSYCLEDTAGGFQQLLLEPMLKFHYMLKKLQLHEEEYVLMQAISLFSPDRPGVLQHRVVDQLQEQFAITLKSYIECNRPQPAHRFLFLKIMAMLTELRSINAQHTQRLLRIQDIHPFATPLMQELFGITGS
How it was run: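 HepG2 cells were transiently transfected with pSG5-PXR, pSG5-RXR, pCMV-βgal and a CYP3A4-promoter luciferase reporter. 48 h after transfection, cells were stimulated for 18 h at 0.1, 1 and 10 μM. Luciferase was normalised to β-galactosidase; n = 4. Relative EC50 from n = 3.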

Mus musculus [19] = assay: Antiinflammatory activity against trinitrobenzenesulfonic acid-induced colitis in human PXR expressing transgenic C57/BL6 mouse assessed as decrease in cellular infiltrate in colon at 10 mg/kg, po qd administered 3 days before TNBS challenge measured after 7 days; format: functional, organism-based; parameters: dose 10 mg/kg; conditions: C57Bl/6; how it was run: as §4

- EC50 [18]: 2200 nM
SMILES: CO[C@H]1/C=C/O[C@@]2(C)Oc3c(C)c(O)c4c(O)c(c5c(nc6cc(C)ccn65)c4c3C2=O)NC(=O)/C(C)=C\C=C\[C@H](C)[C@H](O)[C@@H](C)[C@@H](O)[C@@H](C)[C@H](OC(C)=O)[C@@H]1C [RIFAXIMIN]
- Activity (Mus musculus [1]): Active
- Activity (Mus musculus [2]): Active
- Activity (Mus musculus [3]): Active
- Activity (Mus musculus [4]): Active
- Activity (Mus musculus [5]): Active
- Activity (Mus musculus [6]): Active
- Activity (Mus musculus [7]): Active
- Activity (Mus musculus [8]): Active
- Activity (Mus musculus [9]): Active
- Activity (Mus musculus [10]): Active
- Activity (Mus musculus [11]): Active
- Activity (Mus musculus [12]): Active
- Activity (Mus musculus [13]): Active
- Activity (Mus musculus [14]): Active
- Activity (Mus musculus [15]): Active
- Activity (THP-1): Active
- Activity (Mus musculus [16]): Active
- Activity (Mus musculus [17]): Active
- Activity (Mus musculus [19]): Active

— ChEMBL document CHEMBL1799920, “Total synthesis and pharmacological characterization of solomonsterol A, a potent marine pregnane-X-receptor agonist endowed with anti-inflammatory activity” (J Med Chem, 2011)
